Assay results as given in ChEMBL document CHEMBL1122917, “Vinblastin-23-oyl amino acid derivatives: chemistry, physicochemical data, toxicity, and antitumor activities against P388 and L1210 leukemias” (J Med Chem, 1985).

What was measured:
Assay type in all cases: functional
[1] = system: Mus musculus; assay: Number of survivors on 30th day at dose 5 mg/kg/day in 10 mice implanted with P388 leukemia cell line
[2] = system: Mus musculus; assay: Number of survivors on 60th day at dose 15 mg/kg/day in 10 mice implanted with P388 leukemia cell line
[3] = system: Mus musculus; assay: Percent increase in life span at dose 10 mg/kg/day in 10 mice implanted with P388 leukemia cell line
Procedure, shortened: (§1)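 Female DBA2 mice inoculated iv on day 0 with 10^4 P388 cells; single iv treatment on day 1 with drug as sulfate salt in physiological saline. Survival followed; %ILS from all deaths and survivors as (T/C × 100) − 100, maximal MST 30 days; survivors counted on days 30 and 60. Most experiments confirmed three times.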

[4] = system: Mus musculus; assay: Number of survivors on 60th day at dose 7 mg/kg/day in 10 mice implanted with P388 leukemia cell line; procedure, shortened: as §1
[5] = system: Mus musculus; assay: Number of survivors on 30th day at dose 17.5 mg/kg/day in 9 mice implanted with P388 leukemia cell line
[6] = system: Mus musculus; assay: Percent increase in life span at dose 12.5 mg/kg/day in 10 mice implanted with P388 leukemia cell line; procedure, shortened: as §1
[7] = system: Mus musculus; assay: Percent increase in life span at dose 17.5 mg/kg/day in 10 mice implanted with P388 leukemia cell line
[8] = system: Mus musculus; assay: Percent increase in life span of DBA2 mice after inoculation with L1210 leukemia intravenously at a dose of 15 mg/kg per day; conditions: route intravenous
[9] = system: Mus musculus; assay: Number of survivors of DBA2 mice on 60th day after inoculation with L1210 leukemia cell line intravenously at a dose of 15 mg/kg/day; 0/10; conditions: route intravenous
[10] = system: Mus musculus; assay: Number of survivors on 30th day at dose 10 mg/kg/day in 10 mice implanted with P388 leukemia cell line
[11] = system: Mus musculus; assay: Number of survivors on 60th day at dose 5 mg/kg/day in 10 mice implanted with P388 leukemia cell line
[12] = system: Mus musculus; assay: Percent increase in life span at dose 4 mg/kg/day in 10 mice implanted with P388 leukemia cell line; conditions: Mus musculus, P388; procedure, shortened: as §1
[13] = system: Mus musculus; assay: Percent increase in life span at dose 14 mg/kg/day in 10 mice implanted with P388 leukemia cell line; procedure, shortened: as §1
[14] = system: Mus musculus; assay: Number of survivors on 60th day at dose 14 mg/kg/day in 10 mice implanted with P388 leukemia cell line
[15] = system: Mus musculus; assay: Number of survivors on 30th day at dose 14 mg/kg/day in 10 mice implanted with P388 leukemia cell line
[16] = system: Mus musculus; assay: Number of survivors on 60th day at dose 17.5 mg/kg/day in 9 mice implanted with P388 leukemia cell line
[17] = system: Mus musculus; assay: Number of survivors of DBA2 mice on 30th day after inoculation with L1210 leukemia cell line intravenously at a dose of 15 mg/kg/day; 0/10; conditions: route intravenous
[18] = system: Mus musculus; assay: Number of survivors on 30th day at dose 7 mg/kg/day in 10 mice implanted with P388 leukemia cell line
[19] = system: Mus musculus; assay: Percent increase in life span at dose 5 mg/kg/day in 10 mice implanted with P388 leukemia cell line; procedure, shortened: as §1
[20] = system: Mus musculus; assay: Number of survivors on 30th day at dose 12.5 mg/kg/day in 10 mice implanted with P388 leukemia cell line
[21] = system: Mus musculus; assay: Number of survivors on 60th day at dose 10 mg/kg/day in 10 mice implanted with P388 leukemia cell line
[22] = system: Mus musculus; assay: Number of survivors on 30th day at dose 15 mg/kg/day in 10 mice implanted with P388 leukemia cell line
[23] = system: Mus musculus; assay: Number of survivors on 60th day at dose 4 mg/kg/day in 10 mice implanted with P388 leukemia cell line
[24] = system: Mus musculus; assay: Percent increase in life span at dose 7 mg/kg/day in 10 mice implanted with P388 leukemia cell line; procedure, shortened: as §1
[25] = system: Mus musculus; assay: Number of survivors on 30th day at dose 4 mg/kg/day in 10 mice implanted with P388 leukemia cell line
[26] = system: Mus musculus; assay: Number of survivors on 60th day at dose 12.5 mg/kg/day in 10 mice implanted with P388 leukemia cell line
[27] = system: Mus musculus; assay: Number of survivors of DBA2 mice on 60th day after inoculation with L1210 leukemia cell line intravenously at a dose of 9 mg/kg/day; 0/10; conditions: route intravenous
Procedure, shortened: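 Female DBA₂ mice received 10⁴ L1210 cells iv on day 0. Compounds were given iv as sulfate salts in physiological saline, as a single dose on day 1 (mg/kg per day). Groups were 10 mice. Survivors were counted on day 60. Cells were maintained by ip passage in DBA₂ mice.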

[28] = system: Mus musculus; assay: Number of survivors of DBA2 mice on 60th day after inoculation with L1210 leukemia cell line intravenously at a dose of 10 mg/kg/day; 0/10; conditions: route intravenous
[29] = system: Mus musculus; assay: Percent increase in life span at dose 8 mg/kg/day in 10 mice implanted with P388 leukemia cell line; procedure, shortened: as §1
[30] = system: Mus musculus; assay: Number of survivors on 30th day at dose 11 mg/kg/day in 10 mice implanted with P388 leukemia cell line
[31] = system: Mus musculus; assay: Number of survivors on 60th day at dose 11 mg/kg/day in 10 mice implanted with P388 leukemia cell line
[32] = system: Mus musculus; assay: Percent increase in life span of DBA2 mice after inoculation with L1210 leukemia intravenously at a dose of 9 mg/lg per day
[33] = system: Mus musculus; assay: Number of survivors on 30th day at dose 6 mg/kg/day in 10 mice implanted with P388 leukemia cell line
[34] = system: Mus musculus; assay: Number of survivors of DBA2 mice on 30th day after inoculation with L1210 leukemia cell line intravenously at a dose of 9 mg/kg/day; 0/10; conditions: route intravenous
[35] = system: Mus musculus; assay: Number of survivors on 30th day at dose 8 mg/kg/day in 10 mice implanted with P388 leukemia cell line
[36] = system: Mus musculus; assay: Percent increase in life span at dose 6 mg/kg/day in 10 mice implanted with P388 leukemia cell line; procedure, shortened: as §1
[37] = system: Mus musculus; assay: Number of survivors of DBA2 mice on 30th day after inoculation with L1210 leukemia cell line intravenously at a dose of 10 mg/kg/day; 0/10; conditions: route intravenous
[38] = system: Mus musculus; assay: Percent increase in life span at dose 11 mg/kg/day in 10 mice implanted with P388 leukemia cell line; procedure, shortened: as §1
[39] = system: Mus musculus; assay: Number of survivors on 60th day at dose 6 mg/kg/day in 10 mice implanted with P388 leukemia cell line
[40] = system: Mus musculus; assay: Percent increase in life span of DBA2 mice after inoculation with L1210 leukemia intravenously at a dose of 10 mg/lg per day
[41] = system: Mus musculus; assay: Number of survivors on 60th day at dose 8 mg/kg/day in 10 mice implanted with P388 leukemia cell line; procedure, shortened: as §1
[42] = system: Mus musculus; assay: Number of survivors on 60th day at dose 20 mg/kg/day in 10 mice implanted with P388 leukemia cell line; 0/10
[43] = system: Mus musculus; assay: Number of survivors on 60th day at dose 50 mg/kg/day in 10 mice implanted with P388 leukemia cell line; 0/10
[44] = system: Mus musculus; assay: Percent increase in life span at dose 50 mg/kg/day in 10 mice implanted with P388 leukemia cell line; procedure, shortened: as §1
[45] = system: Mus musculus; assay: Percent increase in life span at dose 20 mg/kg/day in 10 mice implanted with P388 leukemia cell line; procedure, shortened: as §1
[46] = system: Mus musculus; assay: Number of survivors on 30th day at dose 60 mg/kg/day in 10 mice implanted with P388 leukemia cell line; 3/10
[47] = system: Mus musculus; assay: Percent increase in life span at dose 70 mg/kg/day in 10 mice implanted with P388 leukemia cell line; procedure, shortened: as §1
[48] = system: Mus musculus; assay: Percent increase in life span at dose 40 mg/kg/day in 10 mice implanted with P388 leukemia cell line; procedure, shortened: as §1
[49] = system: Mus musculus; assay: Percent increase in life span at dose 60 mg/kg/day in 10 mice implanted with P388 leukemia cell line; procedure, shortened: as §1
[50] = system: Mus musculus; assay: Number of survivors on 60th day at dose 60 mg/kg/day in 10 mice implanted with P388 leukemia cell line; 2/10
[51] = system: Mus musculus; assay: Number of survivors on 60th day at dose 40 mg/kg/day in 10 mice implanted with P388 leukemia cell line; 1/10
[52] = system: Mus musculus; assay: Number of survivors on 60th day at dose 70 mg/kg/day in 10 mice implanted with P388 leukemia cell line; procedure, shortened: as §1
[53] = system: Mus musculus; assay: Number of survivors on 30th day at dose 50 mg/kg/day in 10 mice implanted with P388 leukemia cell line; 1/10
[54] = system: Mus musculus; assay: Number of survivors on 30th day at dose 40 mg/kg/day in 10 mice implanted with P388 leukemia cell line; 1/10
[55] = system: Mus musculus; assay: Number of survivors on 30th day at dose 70 mg/kg/day in 10 mice implanted with P388 leukemia cell line; 0/10
[56] = system: Mus musculus; assay: Number of survivors on 30th day at dose 20 mg/kg/day in 10 mice implanted with P388 leukemia cell line; 0/10

Q: Which results are given for `CCOC(=O)[C@@H](NC(=O)[C@@]1(O)[C@H](O)[C@]2(CC)C=CCN3CC[C@@]4(c5cc([C@@]6(C(=O)OC)C[C@H]7C[N@](CCc8c6[nH]c6ccccc86)C[C@](O)(CC)C7)c(OC)cc5N(C)[C@@]14C)[C@@H]32)C(C)C`?
A: Survivors [1]: 0; Survivors [2]: 2; ILS at 10 mg/kg/day [3]: 53.4%; Survivors [4]: 0; Survivors [5]: 0; ILS at 12.5 mg/kg/day [6]: 82.6%; ILS at 17.5 mg/kg/day [7]: 22.2%; ILS at 15 mg/kg/day [8]: 67%; Survivors [9]: 0; Survivors [10]: 0; Survivors [11]: 0; ILS at 4 mg/kg/day [12]: 13.5%; ILS at 14 mg/kg/day [13]: 108%; Survivors [14]: 0; Survivors [15]: 2; Survivors [16]: 0; Survivors [17]: 0; Survivors [18]: 0; ILS at 5 mg/kg/day [19]: 17.2%; Survivors [20]: 2; Survivors [21]: 0; Survivors [22]: 3; Survivors [23]: 1; ILS at 7 mg/kg/day [24]: 40%; Survivors [25]: 1; Survivors [26]: 0

Q: What does the source list for `CCOC(=O)C(CC(C)C)NC(=O)[C@@]1(O)[C@H](O)[C@]2(CC)C=CCN3CC[C@@]4(c5cc([C@@]6(C(=O)OC)C[C@H]7CN(CCc8c6[nH]c6ccccc86)C[C@](O)(CC)C7)c(OC)cc5N(C)[C@@]14C)[C@@H]32` (stereo not given in full)?
A: ILS at 10 mg/kg/day [3]: > 146%; Survivors [27]: 0; Survivors [28]: 0; ILS at 8 mg/kg/day [29]: 46.5%; Survivors [30]: 3; Survivors [31]: 0; ILS [32]: 27%; ILS at 12.5 mg/kg/day [6]: > 146%; Survivors [10]: 7; Survivors [33]: 0; Survivors [34]: 0; ILS at 14 mg/kg/day [13]: 30%; Survivors [14]: 0; Survivors [15]: 2; Survivors [35]: 2; Survivors [20]: 6; ILS at 6 mg/kg/day [36]: 26.7%; Survivors [37]: 0; Survivors [21]: 2; ILS at 11 mg/kg/day [38]: 155%; Survivors [39]: 0; ILS [40]: 29.4%; Survivors [41]: 1; Survivors [26]: 1

Q: With `CCOC(=O)[C@H](Cc1ccc(O)cc1)NC(=O)[C@@]1(O)[C@H](O)[C@]2(CC)C=CCN3CC[C@@]4(c5cc([C@@]6(C(=O)OC)C[C@H]7C[N@](CCc8c6[nH]c6ccccc86)C[C@](O)(CC)C7)c(OC)cc5N(C)[C@@]14C)[C@@H]32` as the compound, how does the Survivors [42] read?
A: The Survivors was 0.

Q: What about the Survivors [43] of the same compound?
A: Its Survivors is 0.

Q: And the ILS at 50 mg/kg/day [44]?
A: The ILS at 50 mg/kg/day was 49.5%.

Q: And the ILS at 20 mg/kg/day [45]?
A: The ILS at 20 mg/kg/day was 29.9%.

Q: What about the Survivors [46] of the same compound?
A: Its Survivors is 3.

Q: What about the ILS at 70 mg/kg/day [47] of the same compound?
A: Its ILS at 70 mg/kg/day is 49.5%.

Q: And the ILS at 40 mg/kg/day [48]?
A: Its ILS at 40 mg/kg/day is 53.3%.

Q: And the ILS at 60 mg/kg/day [49]?
A: Its ILS at 60 mg/kg/day is 49.5%.

Q: What about the Survivors [50] of the same compound?
A: The Survivors was 2.

Q: What about the Survivors [51] of the same compound?
A: The Survivors was 1.

Q: What about the Survivors [52] of the same compound?
A: Its Survivors is 0.

Q: What about the Survivors [53] of the same compound?
A: Its Survivors is 1.

Q: And the Survivors [54]?
A: The Survivors was 1.

Q: What about the Survivors [55] of the same compound?
A: The Survivors was 0.

Q: What about the Survivors [56] of the same compound?
A: The Survivors was 0.
